Assay results taken from ChEMBL document CHEMBL1782009, “Synthesis and characterization of new types of halogenated and alkylated imidazolidineiminothiones and a comparative study of their antitumor, antibacterial, and antifungal activities” (Eur J Med Chem, 2011).
≈ marks a conversion by molar mass, not a printed value.

Experiments:
[1] = test system: HepG2; assay: Cytotoxicity against human HepG2 cells assessed as surviving fraction at 25 ug/ml after 48 hrs by SRB assay relative to control; format: functional
In short: (§1)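 SRB assay per Skehan: compounds at 5.0, 12.5, 25 and 50 were added to cell monolayers in triplicate wells per dose for 48 h at 37 °C, 5% CO2. Cells were then fixed and stained with SRB, excess stain was removed with acetic acid, and bound dye was recovered in Tris EDTA. Surviving fraction was plotted against concentration, and IC50 was read from the dose–response curves.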

[2] = test system: Micrococcus luteus; assay: Antibacterial activity against Sarcina lutea ATCC 934 at 5 mg/ml after 24 hrs by agar disc diffusion method; format: functional; conditions: ATCC 934, 24 h, read-out: DIZ
In short: (§2)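 Agar well-diffusion using 1 cm wells, each loaded with 100 of compound solution (5 mg/mL in DMF). Bacteria were maintained on nutrient agar and plated as a standard suspension. Plates were incubated 24 h at 35 °C, and inhibition zone diameters were measured.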

[3] = test system: HeLa; assay: Cytotoxicity against human HeLa cells assessed as surviving fraction at 50 ug/ml after 48 hrs by SRB assay relative to control; format: functional; in short: as §1
[4] = test system: HCT-116; assay: Cytotoxicity against human HCT116 cells assessed as surviving fraction at 50 ug/ml after 48 hrs by SRB assay relative to control; format: functional; in short: as §1
[5] = test system: HEp-2; assay: Cytotoxicity against human Hep2 cells assessed as surviving fraction at 50 ug/ml after 48 hrs by SRB assay relative to control; format: functional; in short: as §1
[6] = test system: MCF7; assay: Cytotoxicity against human MCF7 cells assessed as surviving fraction at 5 ug/ml after 48 hrs by SRB assay relative to control; format: functional; in short: as §1
[7] = test system: HepG2; assay: Cytotoxicity against human HepG2 cells after 48 hrs by SRB assay; format: functional, cell-based; conditions: HepG2, 48 h; in short: as §1
[8] = test system: HEp-2; assay: Cytotoxicity against human Hep2 cells assessed as surviving fraction at 25 ug/ml after 48 hrs by SRB assay relative to control; format: functional; in short: as §1
[9] = test system: Aspergillus flavus; assay: Antifungal activity against Aspergillus flavus at 5 mg/ml by agar disc diffusion method; format: functional; conditions: read-out: DIZ
[10] = test system: HepG2; assay: Cytotoxicity against human HepG2 cells assessed as surviving fraction at 5 ug/ml after 48 hrs by SRB assay relative to control; format: functional; in short: as §1
[11] = test system: MCF7; assay: Cytotoxicity against human MCF7 cells after 48 hrs by SRB assay; format: functional, cell-based; conditions: MCF7, 48 h; in short: as §1
[12] = test system: HeLa; assay: Cytotoxicity against human HeLa cells assessed as surviving fraction at 12.5 ug/ml after 48 hrs by SRB assay relative to control; format: functional; in short: as §1
[13] = test system: Bacillus subtilis; assay: Antibacterial activity against Bacillus subtilis NCTC 1040 at 5 mg/ml after 24 hrs by agar disc diffusion method; format: functional; conditions: NCTC 1040, 24 h, read-out: DIZ; in short: as §2
[14] = test system: HeLa; assay: Cytotoxicity against human HeLa cells assessed as surviving fraction at 5 ug/ml after 48 hrs by SRB assay relative to control; format: functional; in short: as §1
[15] = test system: HeLa; assay: Cytotoxicity against human HeLa cells after 48 hrs by SRB assay; format: functional, cell-based; in short: as §1
[16] = test system: MCF7; assay: Cytotoxicity against human MCF7 cells assessed as surviving fraction at 25 ug/ml after 48 hrs by SRB assay relative to control; format: functional; in short: as §1
[17] = test system: HCT-116; assay: Cytotoxicity against human HCT116 cells assessed as surviving fraction at 25 ug/ml after 48 hrs by SRB assay relative to control; format: functional; in short: as §1
[18] = Antitumor activity against mouse EAC cells assessed as inhibition of cell viability at 100 ug/ml by Trypan blue assay; format: functional; conditions: Ehrlich
In short: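 EAC cells were taken by needle aspiration of ascitic fluid from preinoculated mice and diluted 1:10 in saline. Then 0.1 mL of cell suspension, 0.8 mL RPMI 1640 and 0.1 mL compound were incubated 2 h at 37 °C. Dead cells were counted by trypan blue exclusion, and % non-viable = non-viable/total cells × 100.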

[19] = test system: HEp-2; assay: Cytotoxicity against human Hep2 cells assessed as surviving fraction at 5 ug/ml after 48 hrs by SRB assay relative to control; format: functional; in short: as §1
[20] = test system: MCF7; assay: Cytotoxicity against human MCF7 cells assessed as surviving fraction at 50 ug/ml after 48 hrs by SRB assay relative to control; format: functional; in short: as §1
[21] = test system: HeLa; assay: Cytotoxicity against human HeLa cells assessed as surviving fraction at 25 ug/ml after 48 hrs by SRB assay relative to control; format: functional; in short: as §1
[22] = test system: HepG2; assay: Cytotoxicity against human HepG2 cells assessed as surviving fraction at 50 ug/ml after 48 hrs by SRB assay relative to control; format: functional; in short: as §1
[23] = test system: HCT-116; assay: Cytotoxicity against human HCT116 cells assessed as surviving fraction at 5 ug/ml after 48 hrs by SRB assay relative to control; format: functional; in short: as §1
[24] = test system: HEp-2; assay: Cytotoxicity against human Hep2 cells after 48 hrs by SRB assay; format: functional, cell-based; conditions: HEp-2, 48 h; in short: as §1
[25] = test system: HCT-116; assay: Cytotoxicity against human HCT116 cells assessed as surviving fraction at 12.5 ug/ml after 48 hrs by SRB assay relative to control; format: functional; in short: as §1
[26] = test system: HCT-116; assay: Cytotoxicity against human HCT116 cells after 48 hrs by SRB assay; format: functional, cell-based; conditions: HCT-116, 48 h; in short: as §1
[27] = test system: HepG2; assay: Cytotoxicity against human HepG2 cells assessed as surviving fraction at 12.5 ug/ml after 48 hrs by SRB assay relative to control; format: functional; in short: as §1
[28] = test system: HEp-2; assay: Cytotoxicity against human Hep2 cells assessed as surviving fraction at 12.5 ug/ml after 48 hrs by SRB assay relative to control; format: functional; in short: as §1
[29] = test system: Escherichia coli; assay: Antibacterial activity against Escherichia coli NCTC 10416 at 5 mg/ml after 24 hrs by agar disc diffusion method; format: functional; conditions: NCTC 10416, 24 h, read-out: DIZ; in short: as §2
[30] = test system: Staphylococcus aureus; assay: Antibacterial activity against Staphylococcus aureus NCTC 7447 at 5 mg/ml after 24 hrs by agar disc diffusion method; format: functional; conditions: NCTC 7447, 24 h, read-out: DIZ; in short: as §2
[31] = test system: Candida albicans; assay: Antifungal activity against Candida albicans IMRU 3669 at 5 mg/ml by agar disc diffusion method; format: functional; conditions: read-out: DIZ
[32] = test system: MCF7; assay: Cytotoxicity against human MCF7 cells assessed as surviving fraction at 12.5 ug/ml after 48 hrs by SRB assay relative to control; format: functional; in short: as §1

Compound | Activity [1] | zone of inhibition at 5000 µg/mL [2] [mm] | Activity [3] | Activity [4] | Activity [5] | Activity [6] | IC50 [7] [µg/mL] | Activity [8] | zone of inhibition at 5000 µg/mL [9] [mm] | Activity [10] | IC50 [11] [µg/mL] | Activity [12] | zone of inhibition at 5000 µg/mL [13] [mm] | Activity [14] | IC50 [15] [µg/mL] | Activity [16] | Activity [17] | inhibition at 100 µg/mL [18] [%] | Activity [19] | Activity [20] | further results
COc1ccc(N2C(=O)N(c3ccc(C)cc3)C(=N)C2=S)c(OC)c1 | 0.23 | 25 | 0.26 | 0.26 | 0.3 | 0.43 | 6.78 (≈ 19.1 µM) | 0.16 | 14 | 0.6 | 4.34 (≈ 12.2 µM) | 0.14 | 22.5 | 0.24 | 2.97 (≈ 8.36 µM) | 0.21 | 0.2 | 70 | 0.6 | 0.29 | Activity [21]: 0.22; Activity [22]: 0.24; Activity [23]: 0.38; IC50 [24]: 7.09 µg/mL (≈ 19.9 µM); Activity [25]: 0.15; IC50 [26]: 4.04 µg/mL (≈ 11.4 µM); Activity [27]: 0.22; Activity [28]: 0.31; zone of inhibition at 5000 µg/mL [29]: 25.5 mm; zone of inhibition at 5000 µg/mL [30]: 22 mm; zone of inhibition at 5000 µg/mL [31]: 17.5 mm; Activity [32]: 0.21
COc1ccc(N2C(=O)N(c3ccc(SC)cc3)C(=N)C2=S)c(OC)c1 | 0.19 | 18 | 0.22 | 0.35 | 0.27 | 0.68 | 11.8 (≈ 30.5 µM) | 0.2 | 14 | 0.69 | 12 (≈ 31 µM) | 0.37 | 18 | 0.74 | 9.83 (≈ 25.4 µM) | 0.19 | 0.24 | 70 | 0.71 | 0.28 | Activity [21]: 0.2; Activity [22]: 0.24; Activity [23]: 0.74; IC50 [24]: 12.1 µg/mL (≈ 31.2 µM); Activity [25]: 0.42; IC50 [26]: 10.6 µg/mL (≈ 27.4 µM); Activity [27]: 0.47; Activity [28]: 0.49; zone of inhibition at 5000 µg/mL [29]: 19 mm; zone of inhibition at 5000 µg/mL [30]: 18 mm; zone of inhibition at 5000 µg/mL [31]: 20 mm; Activity [32]: 0.49
